Tested on: HEK-293T
Assay: Multiplex assay against HEK293T;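 as to Population Tubulin-Different-Phenotype (%): share of the cells with healthy nuclei that show this phenotype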
Assay type: toxicity, cell-based
Details: human
Summary of the method: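 Cells stained live at seeding with Hoechst33342, BioTracker Green Microtubule Cytoskeleton Dye, MitoTracker Red and Annexin V Alexa Fluor 680 were imaged on a CQ1 microscope at 37°C and 5% CO2 after compound addition. Their classification by CellPathfinder machine-learning gating ran from Hoechst high-intensity objects versus normal cells, to healthy, pyknosed or fragmented nuclei among normal cells, to mitotic or apoptotic among pyknosed cells. Tubulin, mitochondrial-mass and membrane-permeability phenotypes are per cents of healthy-nucleus cells.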

[1] = 12 h, 1 µM, compound concentration 1 uM, replicate 1
[2] = 12 h, 1 µM, compound concentration 1 uM, replicate 2
[3] = 12 h, 10 µM, compound concentration 10 uM, replicate 1
[4] = 12 h, 10 µM, compound concentration 10 uM, replicate 2
[5] = 24 h, 1 µM, compound concentration 1 uM, replicate 1
[6] = 24 h, 1 µM, compound concentration 1 uM, replicate 2
[7] = 24 h, 10 µM, compound concentration 10 uM, replicate 1
[8] = 24 h, 10 µM, compound concentration 10 uM, replicate 2

## CCCS(=O)(=O)Nc1ccc(F)c(C(=O)c2c[nH]c3ncc(Cl)cc23)c1F [PLX-4720]
[1]
  Population Apoptotic (%): 13%
  Population Fragmented Nuclei (%): 16%
  Population Healthy Nuclei (%): 62%
  Population Hoechst High Intensity Objects (%): 11%
  Population Membrane Permeable-Phenotype (%): 6%
  Population Mitochondria Different-Phenotype (%): 4%
  Population Mitotic Cells (%): 86%
  Population Normal (%): 88%
  Population Pyknosed Nuclei (%): 20%
  Population Tubulin-Different-Phenotype (%): 8%
  Total Cell Count: 675
[2]
  Population Apoptotic (%): 6%
  Population Fragmented Nuclei (%): 7%
  Population Healthy Nuclei (%): 87%
  Population Hoechst High Intensity Objects (%): 2%
  Population Membrane Permeable-Phenotype (%): 2%
  Population Mitochondria Different-Phenotype (%): 10%
  Population Mitotic Cells (%): 93%
  Population Normal (%): 97%
  Population Pyknosed Nuclei (%): 5%
  Population Tubulin-Different-Phenotype (%): 14%
  Total Cell Count: 1750
[3]
  Population Apoptotic (%): 21%
  Population Fragmented Nuclei (%): 13%
  Population Healthy Nuclei (%): 73%
  Population Hoechst High Intensity Objects (%): 13%
  Population Membrane Permeable-Phenotype (%): 3%
  Population Mitochondria Different-Phenotype (%): 2%
  Population Mitotic Cells (%): 78%
  Population Normal (%): 86%
  Population Pyknosed Nuclei (%): 12%
  Population Tubulin-Different-Phenotype (%): 1%
  Total Cell Count: 751
[4]
  Population Apoptotic (%): 11%
  Population Fragmented Nuclei (%): 9%
  Population Healthy Nuclei (%): 86%
  Population Hoechst High Intensity Objects (%): 2%
  Population Membrane Permeable-Phenotype (%): 0%
  Population Mitochondria Different-Phenotype (%): 5%
  Population Mitotic Cells (%): 88%
  Population Normal (%): 97%
  Population Pyknosed Nuclei (%): 4%
  Population Tubulin-Different-Phenotype (%): 2%
  Total Cell Count: 1952
[5]
  Population Apoptotic (%): 28%
  Population Fragmented Nuclei (%): 13%
  Population Healthy Nuclei (%): 78%
  Population Hoechst High Intensity Objects (%): 7%
  Population Membrane Permeable-Phenotype (%): 7%
  Population Mitotic Cells (%): 71%
  Population Normal (%): 92%
  Population Pyknosed Nuclei (%): 7%
  Population Tubulin-Different-Phenotype (%): 9%
  Total Cell Count: 803
[6]
  Population Apoptotic (%): 3%
  Population Fragmented Nuclei (%): 20%
  Population Healthy Nuclei (%): 77%
  Population Hoechst High Intensity Objects (%): 5%
  Population Membrane Permeable-Phenotype (%): 8%
  Population Mitochondria Different-Phenotype (%): 3%
  Population Mitotic Cells (%): 96%
  Population Normal (%): 94%
  Population Pyknosed Nuclei (%): 2%
  Population Tubulin-Different-Phenotype (%): 24%
  Total Cell Count: 2555
[7]
  Population Apoptotic (%): 15%
  Population Fragmented Nuclei (%): 14%
  Population Healthy Nuclei (%): 78%
  Population Hoechst High Intensity Objects (%): 6%
  Population Membrane Permeable-Phenotype (%): 5%
  Population Mitochondria Different-Phenotype (%): 2%
  Population Mitotic Cells (%): 84%
  Population Normal (%): 93%
  Population Pyknosed Nuclei (%): 6%
  Population Tubulin-Different-Phenotype (%): 3%
  Total Cell Count: 975
[8]
  Population Apoptotic (%): 3%
  Population Fragmented Nuclei (%): 29%
  Population Healthy Nuclei (%): 68%
  Population Hoechst High Intensity Objects (%): 3%
  Population Membrane Permeable-Phenotype (%): 3%
  Population Mitochondria Different-Phenotype (%): 1%
  Population Mitotic Cells (%): 96%
  Population Normal (%): 96%
  Population Pyknosed Nuclei (%): 1%
  Population Tubulin-Different-Phenotype (%): 4%
  Total Cell Count: 3379

Source: ChEMBL document CHEMBL4689842, “EUbOPEN Chemogenomics Library wave 1” (2021)
